Reference: ChEMBL document CHEMBL1914430, “Synthesis of some new 1,3,5-trisubstituted pyrazolines bearing benzene sulfonamide as anticancer and anti-inflammatory agents” (Bioorg Med Chem Lett, 2011)

Tests used:
Assay type in all cases: functional
[1] = test system: Rattus norvegicus; assay: Antiinflammatory activity in Wistar rat assessed as inhibition of carrageenan-induced hind paw edema at 20 mg/kg, po administered 30 mins before carrageenan challenge measured after 3 hrs by plethysmometer
Method in brief: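 Wistar rats of either sex, 150–175 g, fasted 16 h, n = 6 per group. Compound given orally at 20 mg/kg as a suspension in 1% CMC in water (10 mL/kg); controls got vehicle only. After 30 min, 0.1 mL of 1% carrageenan in saline was injected subplantar into the left hind paw. Paw volume was measured by plethysmometer at 0, 3 and 5 h. Inhibition = (1 − Vt/Vc) × 100, reported as mean ± SEM.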

[2] = test system: CCRF-CEM; assay: Anticancer activity against human CCRF-CEM cells after 48 hrs
Method in brief: (§1)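 NCI Drug Evaluation Branch 60-cell-line screen across leukemia, melanoma, lung, colon, CNS, ovarian, renal, prostate and breast panels. The incubation period is 48 h. Parameters are derived from dose–response data: GI50 is the concentration giving 50% decrease in net growth, TGI is total growth inhibition, and LC50 is net 50% loss of initial cells. Values beyond the tested range are reported as greater or less than the maximum or minimum concentration.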

[3] = test system: K562; assay: Anticancer activity against human K562 cells after 48 hrs; conditions: K562, 48 h; method in brief: as §1
[4] = test system: SR; assay: Anticancer activity against human SR cells after 48 hrs
Method in brief: (§2)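 NCI 60-line panel protocol with a 48 h incubation. Per line: GI50 = concentration giving 50% decrease in net cell growth; TGI = total growth inhibition; LC50 = net 50% loss of initial cells. When the level was not reached or was exceeded, the value is given as greater or less than the highest or lowest concentration tested.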

[5] = test system: A549; assay: Anticancer activity against human A549 cells after 48 hrs; conditions: A549, 48 h; method in brief: as §1
[6] = test system: EKVX; assay: Anticancer activity against human EKVX cells after 48 hrs; conditions: for CC50: read-out: LC50 (the source's name); method in brief: as §1
[7] = test system: HOP-92; assay: Anticancer activity against human HOP92 cells after 48 hrs; conditions: HOP-92, 48 h; for CC50: read-out: LC50 (the source's name); method in brief: as §1
[8] = test system: NCI-H460; assay: Anticancer activity against human NCI-H460 cells after 48 hrs; conditions: NCI-H460, 48 h; method in brief: as §2
[9] = test system: HCC 2998; assay: Anticancer activity against human HCC2998 cells after 48 hrs; conditions: HCC 2998, 48 h; method in brief: as §1
[10] = test system: HCT-116; assay: Anticancer activity against human HCT116 cells after 48 hrs; conditions: HCT-116, 48 h; for CC50: read-out: LC50 (the source's name); method in brief: as §1
[11] = test system: HCT-15; assay: Anticancer activity against human HCT15 cells after 48 hrs; conditions: HCT-15, 48 h; for CC50: read-out: LC50 (the source's name); method in brief: as §1
[12] = test system: HT-29; assay: Anticancer activity against human HT-29 cells after 48 hrs; conditions: HT-29, 48 h; for CC50: read-out: LC50 (the source's name); method in brief: as §1
[13] = test system: SF-295; assay: Anticancer activity against human SF295 cells after 48 hrs; conditions: SF-295, 48 h; method in brief: as §2
[14] = test system: SF-539; assay: Anticancer activity against human SF539 cells after 48 hrs; conditions: SF-539, 48 h; method in brief: as §2
[15] = test system: U-251; assay: Anticancer activity against human U251 cells after 48 hrs; conditions: U-251, 48 h; for CC50: read-out: LC50 (the source's name)
Method in brief: (§3)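 NCI ~60 human tumour cell line panel with a 48 h incubation. GI50 is the concentration giving a 50% fall in net growth, TGI gives total growth inhibition, and LC50 gives a net 50% loss of initial cells. An effect not reached or exceeded is reported as greater or less than the highest or lowest concentration tested.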

[16] = test system: Malme-3M; assay: Anticancer activity against human MALME-3M cells after 48 hrs; conditions: for CC50: read-out: LC50 (the source's name); method in brief: as §1
[17] = test system: SK-MEL-5; assay: Anticancer activity against human SK-MEL-5 cells after 48 hrs; conditions: SK-MEL-5, 48 h; method in brief: as §2
[18] = test system: UACC-257; assay: Anticancer activity against human UACC257 cells after 48 hrs; conditions: UACC-257, 48 h; method in brief: as §3
[19] = test system: IGROV-1; assay: Anticancer activity against human IGROV1 cells after 48 hrs; conditions: IGROV-1, 48 h; method in brief: as §1
[20] = test system: 786-0; assay: Anticancer activity against human 786-0 cells after 48 hrs; conditions: 786-0, 48 h; for CC50: read-out: LC50 (the source's name); method in brief: as §1
[21] = test system: SN12C; assay: Anticancer activity against human SN12C cells after 48 hrs; method in brief: as §2
[22] = test system: TK-10; assay: Anticancer activity against human TK10 cells after 48 hrs; conditions: TK-10, 48 h; method in brief: as §3
[23] = test system: UO-31; assay: Anticancer activity against human UO31 cells after 48 hrs; conditions: UO-31, 48 h; for CC50: read-out: LC50 (the source's name); method in brief: as §3
[24] = test system: PC-3; assay: Anticancer activity against human PC3 cells after 48 hrs; conditions: PC-3, 48 h; for CC50: read-out: LC50 (the source's name); method in brief: as §2
[25] = test system: DU-145; assay: Anticancer activity against human DU145 cells after 48 hrs; conditions: DU-145, 48 h; method in brief: as §1
[26] = test system: MCF7; assay: Anticancer activity against human MCF7 cells after 48 hrs; conditions: MCF7, 48 h; method in brief: as §1
[27] = test system: MDA-MB-231; assay: Anticancer activity against human MDA-MB-231 cells after 48 hrs; conditions: MDA-MB-231, 48 h; for CC50: read-out: LC50 (the source's name); method in brief: as §1
[28] = Anticancer activity against human Hs 578T cells after 48 hrs; conditions: for CC50: read-out: LC50 (the source's name); method in brief: as §1
[29] = test system: T47D; assay: Anticancer activity against human T47D cells after 48 hrs; conditions: for CC50: read-out: LC50 (the source's name); method in brief: as §3
[30] = test system: MDA-MB-468; assay: Anticancer activity against human MDA-MB-468 cells after 48 hrs; conditions: MDA-MB-468, 48 h; for CC50: read-out: LC50 (the source's name); method in brief: as §1

Cc1cc(O)c(C2=NN(c3ccc(S(N)(=O)=O)cc3)C(/C=C/c3ccccc3)C2)cc1Cl (configuration not stated)
inhibition in vivo at 20 mg/kg [1]: 78.9%
GI50 [2]: 17.7 µM
LC50 (concentration causing net 50% loss of initial cells) [2]: > 100 µM
TGI [2]: 50 µM
GI50 [3]: 11.6 µM
LC50 (concentration killing 50% of initial cells) [3]: > 100 µM
TGI [3]: 87.5 µM
GI50 [4]: 12.7 µM
LC50 (concentration killing 50% of initial cells) [4]: 89.7 µM
TGI [4]: 33.8 µM
GI50 [5]: 11 µM
LC50 (net 50% loss of initial cells) [5]: 86 µM
TGI [5]: 30.8 µM
GI50 [6]: 14.2 µM
TGI [6]: 35.3 µM
CC50 [6]: 87.4 µM
GI50 [7]: 2.36 µM
TGI [7]: 8.48 µM
CC50 [7]: 34 µM
GI50 [8]: 4.03 µM
LC50 (50% lethal concentration) [8]: 41.3 µM
TGI [8]: 17 µM
GI50 [9]: 9.89 µM
LC50 (net 50% loss of initial cells) [9]: 92.5 µM
TGI [9]: 30.3 µM
GI50 [10]: 2.4 µM
TGI [10]: 14.6 µM
CC50 [10]: 38.2 µM
GI50 [11]: 18.9 µM
CC50 [11]: > 100 µM
GI50 [12]: 3.73 µM
TGI [12]: 14.7 µM
CC50 [12]: 38.3 µM
GI50 [13]: 2.36 µM
LC50 (concentration giving net 50% loss of initial cells) [13]: 37.3 µM
TGI [13]: 11.9 µM
GI50 [14]: 2.98 µM
LC50 (concentration causing net 50% loss of initial cells) [14]: 37.5 µM
TGI [14]: 14 µM
GI50 [15]: 3.79 µM
TGI [15]: 15.6 µM
CC50 [15]: 39.5 µM
GI50 [16]: 3.01 µM
TGI [16]: 17.4 µM
CC50 [16]: 51.9 µM
GI50 [17]: 4.23 µM
LC50 [17]: 40.5 µM
TGI [17]: 16.4 µM
GI50 [18]: 14.5 µM
LC50 [18]: > 100 µM
TGI [18]: 45.7 µM
GI50 [19]: 4.32 µM
LC50 (net 50% loss of initial cells) [19]: 68.7 µM
TGI [19]: 19.8 µM
GI50 [20]: 4.09 µM
TGI [20]: 12.5 µM
CC50 [20]: 35.3 µM
GI50 [21]: 11.1 µM
LC50 [21]: 59.4 µM
TGI [21]: 25.6 µM
GI50 [22]: 14.8 µM
LC50 [22]: 60.7 µM
TGI [22]: 29.9 µM
GI50 [23]: 15.2 µM
TGI [23]: 34.9 µM
CC50 [23]: 79.9 µM
GI50 [24]: 3.15 µM
TGI [24]: 11.5 µM
CC50 [24]: 34 µM
GI50 [25]: 14.1 µM
LC50 (concentration causing net 50% loss of initial cells) [25]: > 100 µM
TGI [25]: 38.6 µM
GI50 [26]: 3.93 µM
LC50 [26]: 40.1 µM
TGI [26]: 16.1 µM
GI50 [27]: 4.56 µM
TGI [27]: 16.3 µM
CC50 [27]: 40.8 µM
GI50 [28]: 12.3 µM
TGI [28]: 49.7 µM
CC50 [28]: > 100 µM
GI50 [29]: 3.38 µM
TGI [29]: 14.7 µM
CC50 [29]: 44.5 µM
GI50 [30]: 3.94 µM
TGI [30]: 13.8 µM
CC50 [30]: 37.2 µM

COc1ccc(C2CC(c3cc(Cl)c(C)cc3O)=NN2c2ccc(S(N)(=O)=O)cc2)cc1OC (configuration not stated)
inhibition in vivo at 20 mg/kg [1]: 60.5%
GI50 [2]: 5.35 µM
LC50 (concentration causing net 50% loss of initial cells) [2]: > 100 µM
TGI [2]: > 100 µM
GI50 [3]: 3.18 µM
LC50 (concentration killing 50% of initial cells) [3]: > 100 µM
GI50 [4]: 2.82 µM
LC50 (concentration killing 50% of initial cells) [4]: > 100 µM
GI50 [5]: 3.54 µM
LC50 (net 50% loss of initial cells) [5]: > 100 µM
TGI [5]: 19.7 µM
GI50 [6]: 4.15 µM
TGI [6]: 100 µM
CC50 [6]: > 100 µM
GI50 [7]: 1.81 µM
TGI [7]: 7.42 µM
CC50 [7]: > 100 µM
GI50 [8]: 2.5 µM
LC50 (50% lethal concentration) [8]: 22 µM
TGI [8]: 5.85 µM
GI50 [9]: 2.72 µM
LC50 (net 50% loss of initial cells) [9]: 27.4 µM
TGI [9]: 7.25 µM
GI50 [10]: 1.72 µM
TGI [10]: 4.36 µM
CC50 [10]: 12.4 µM
GI50 [11]: 3.32 µM
TGI [11]: 20.2 µM
CC50 [11]: > 100 µM
GI50 [12]: 2.24 µM
TGI [12]: 6.48 µM
CC50 [12]: 36.9 µM
GI50 [13]: 2.7 µM
LC50 (concentration giving net 50% loss of initial cells) [13]: 0.34 µM
TGI [13]: 6.24 µM
GI50 [14]: 2.1 µM
LC50 (concentration causing net 50% loss of initial cells) [14]: 12 µM
TGI [14]: 4.75 µM
GI50 [15]: 3.71 µM
TGI [15]: 14 µM
CC50 [15]: 48.2 µM
GI50 [16]: 3.65 µM
TGI [16]: 24.6 µM
CC50 [16]: > 100 µM
GI50 [17]: 4.28 µM
LC50 [17]: 39.7 µM
TGI [17]: 15.2 µM
GI50 [18]: 4.22 µM
LC50 [18]: > 100 µM
TGI [18]: 19.7 µM
GI50 [19]: 2.34 µM
LC50 (net 50% loss of initial cells) [19]: 28.8 µM
TGI [19]: 5.46 µM
GI50 [20]: 2.37 µM
TGI [20]: 5.04 µM
CC50 [20]: > 100 µM
GI50 [21]: 3.7 µM
LC50 [21]: > 100 µM
TGI [21]: 30 µM
GI50 [22]: 3.97 µM
LC50 [22]: > 100 µM
TGI [22]: 18.4 µM
GI50 [23]: 3.3 µM
CC50 [23]: > 100 µM
GI50 [24]: 2.61 µM
TGI [24]: 13.7 µM
CC50 [24]: > 100 µM
GI50 [25]: 4.49 µM
LC50 (concentration causing net 50% loss of initial cells) [25]: > 100 µM
TGI [25]: 21.7 µM
GI50 [26]: 3.07 µM
LC50 [26]: > 100 µM
TGI [26]: 13.6 µM
GI50 [27]: 3.81 µM
TGI [27]: 12.5 µM
CC50 [27]: 40.4 µM
GI50 [28]: 3.29 µM
TGI [28]: 34.3 µM
CC50 [28]: > 100 µM
GI50 [29]: 3.1 µM
TGI [29]: 13.3 µM
CC50 [29]: > 100 µM
GI50 [30]: 2.58 µM
TGI [30]: 9.51 µM
CC50 [30]: > 100 µM
